Measurements: ChEMBL document CHEMBL4229550, “An antimycobacterial pleuromutilin analogue effective against dormant bacilli” (Bioorg Med Chem, 2018)
≈ marks a conversion by molar mass, not a printed value. Calls of active or inactive are those of the source. No cut-off for these calls is given here.

What was measured:
[1] = test system: Streptococcus pneumoniae; test: Antibacterial activity against Streptococcus pneumoniae ATCC 6301 incubated for 24 hrs under aerobic condition by MABA; type: functional; conditions: ATCC 6301, 24 h, read-out: MIC100
How it was run: (§1)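 Mid-log cultures at OD 0.5 were exposed to serial dilutions under aerobic conditions at 37 °C for 24 h. Resazurin was then added from a 0.08% stock for 1 h. MIC100 was the lowest concentration where the dye stayed blue (pink means growth). Absorbance was also read at 570 and 600 nm.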

[2] = test system: Mus musculus; test: AUC (0 to 24 hrs) in Balb/c mouse at 3 mg/kg, iv; type: ADME, organism-based; set-up: time < 24 hr, dose 3 mg/kg, route intravenous; conditions: in vivo
How it was run: (§2)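 Single IV dose of 3 mg/kg in BALB/c mice (n = 3). Serum concentration-time data were used to derive t1/2, Cmax and AUC over 0–24 h and to infinity.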

[3] = Apparent permeability from basolateral to apical side in human Caco2 cells at 10 uM after 2 hrs by LC-MS/MS analysis; type: ADME, cell-based; conditions: caco-2, 2 h
[4] = Apparent permeability from apical to basolateral side in human Caco2 cells at 10 uM after 2 hrs by LC-MS/MS analysis; type: ADME, cell-based; conditions: caco-2, 2 h
[5] = Cmax in Balb/c mouse at 3 mg/kg, iv; type: ADME, organism-based; set-up: dose 3 mg/kg, route intravenous; conditions: in vivo; how it was run: as §2
[6] = test system: Mus musculus; test: Oral bioavailability in Balb/c mouse at 30 mg/kg; type: ADME, organism-based; conditions: in vivo
How it was run: (§3)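 Single oral dose of 30 mg/kg in BALB/c mice (n = 6). Serum PK parameters were t1/2, tmax, Cmax and AUC over 0–24 h and to infinity. Oral bioavailability F was calculated against the 3 mg/kg IV dose.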

[7] = AUC (0 to infinity) in Balb/c mouse at 3 mg/kg, iv; type: ADME, organism-based; set-up: dose 3 mg/kg, route intravenous, time infinity; conditions: in vivo; how it was run: as §2
[8] = test system: Erythrocyte; test: Hemolytic activity in sheep erythrocytes after 2 hrs; type: ADME, cell-based; conditions: Ovis aries
How it was run: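 Washed heparinized sheep erythrocytes at 3% in buffer pH 7.4 were treated with 2–200 µg/mL for 2 h at 37 °C with gentle shaking. Triton X-100 (0.01–1%) was the positive control and PEG:H2O diluent the negative control. Released hemoglobin was read at OD540 and % hemolysis calculated against both controls.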

[9] = test system: Acinetobacter baumannii; test: Antibacterial activity against Acinetobacter baumannii ATCC 19606 incubated for 24 hrs under aerobic condition by MABA; type: functional; conditions: ATCC 19606 = CIP 70.34 = JCM 6841, 24 h, read-out: MIC100; how it was run: as §1
[10] = Cmax in Balb/c mouse at 30 mg/kg, po; type: ADME, organism-based; set-up: dose 30 mg/kg, route oral; conditions: in vivo; how it was run: as §3
[11] = test system: Streptococcus salivarius; test: Antibacterial activity against Streptococcus salivarius […] incubated for 24 hrs under aerobic condition by MABA; type: functional; conditions: read-out: MIC100
How it was run: (§4)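 Resazurin was then added from a 0.08% stock for 1 h. MIC100 was the lowest concentration where the dye stayed blue (pink means growth). Absorbance was also read at 570 and 600 nm.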

[12] = test system: Streptococcus pneumoniae; test: Bactericidal activity against Streptococcus pneumoniae ATCC 6301 incubated for 24 hrs under aerobic condition by MABA; type: functional; conditions: ATCC 6301, 24 h
[13] = test system: Mycolicibacterium smegmatis; test: Antibacterial activity against Mycobacterium smegmatis ATCC 607 incubated for 48 hrs under aerobic condition by MABA; type: functional; conditions: ATCC 607, 48 h, read-out: MIC100
How it was run: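 Mid-log culture at OD 0.5 was incubated with serial dilutions aerobically at 37 °C for 48 h. Resazurin was then added from a 0.08% stock for 1 h. MIC100 was the lowest concentration that stayed blue; absorbance was also read at 570/600 nm.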

[14] = Selectivity index, ratio of IC50 for African green monkey Vero cells to MIC100 for replicating Mycobacterium tuberculosis H37Rv by MABA; type: toxicity; conditions: read-out: Selectivity Index
How it was run: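 Vero cells are cultured in EMEM with 10% FBS and exposed for 72 h to 0.78–200 µg/mL. Medium is switched to phenol-red-free EMEM, MTT is added, and formazan is read at 570 nm to give IC50. The selectivity index is Vero IC50 divided by the MABA MIC.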

[15] = test system: Mycolicibacterium smegmatis; test: Bactericidal activity against Mycobacterium smegmatis ATCC 607 incubated for 48 hrs under aerobic condition by MABA; type: functional; conditions: ATCC 607, 48 h
[16] = test system: Staphylococcus aureus; test: Bactericidal activity against Staphylococcus aureus BAA 1683 incubated for 24 hrs under aerobic condition by MABA; type: functional; conditions: BAA 1683, 24 h
[17] = test system: Staphylococcus aureus; test: Bactericidal activity against Staphylococcus aureus ATCC 25923 incubated for 24 hrs under aerobic condition by MABA; type: functional; conditions: ATCC 25923, 24 h
[18] = test system: Vero; test: Cytotoxicity against African green monkey Vero cells assessed as reduction in cell viability after 72 hrs by MTT assay; type: cell-based; conditions: Chlorocebus sabaeus
How it was run: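 Vero cells were grown in complete EMEM with 10% FBS and exposed for 72 h to 0.78–200 µg/mL. The medium was then swapped for phenol-red-free EMEM and MTT was added. Formazan absorbance was read at 570 nm to give IC50.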

[19] = test system: Enterococcus faecalis; test: Bactericidal activity against Enterococcus faecalis ATCC 19433 incubated for 24 hrs under aerobic condition by MABA; type: functional; conditions: ATCC 19433, 24 h
[20] = test system: Staphylococcus aureus; test: Antibacterial activity against Staphylococcus aureus incubated for 24 hrs under aerobic condition by MABA; type: functional; conditions: read-out: MIC100; how it was run: as §4
[21] = test system: Staphylococcus aureus; test: Antibacterial activity against Staphylococcus aureus BAA 2094 incubated for 24 hrs under aerobic condition by MABA; type: functional; conditions: BAA 2094, 24 h, read-out: MIC100; how it was run: as §4
[22] = test system: Staphylococcus aureus; test: Antibacterial activity against Staphylococcus aureus BAA 44 incubated for 24 hrs under aerobic condition by MABA; type: functional; conditions: BAA 44, 24 h, read-out: MIC100; how it was run: as §1
[23] = AUC (0 to 24 hrs) in Balb/c mouse serum at 30 mg/kg, po; type: ADME, organism-based; set-up: time < 24 hr, dose 30 mg/kg, route oral; how it was run: as §3
[24] = test system: Enterococcus faecalis; test: Antibacterial activity against Enterococcus faecalis ATCC 19433 incubated for 24 hrs under aerobic condition by MABA; type: functional; conditions: ATCC 19433, 24 h, read-out: MIC100; how it was run: as §1
[25] = test system: Staphylococcus aureus; test: Bactericidal activity against Staphylococcus aureus incubated for 24 hrs under aerobic condition by MABA; type: functional
[26] = test system: Escherichia coli; test: Antibacterial activity against Escherichia coli ATCC 10798 incubated for 24 hrs under aerobic condition by MABA; type: functional; conditions: ATCC 10798, 24 h, read-out: MIC100; how it was run: as §1
[27] = test system: Mycobacterium tuberculosis; test: Bactericidal activity against replicating Mycobacterium tuberculosis H37Rv incubated for 15 days under aerobic condition by MABA; type: functional; conditions: 360 h
How it was run: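 Mtb H37Rv grown in 7H9/OADC at 37 °C with shaking to OD600 0.5. The 0.5-OD culture is exposed aerobically to serial dilutions for 15 days at 37 °C. Resazurin (0.02% stock) is then added for 4 h at 37 °C with shaking.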

[28] = Tmax in Balb/c mouse at 30 mg/kg, po; type: ADME, organism-based; conditions: in vivo
How it was run: (§5)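 Single 30 mg/kg oral dose in six BALB/c mice; serum half-life and tmax are derived from the concentration–time profile.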

[29] = Half life in Balb/c mouse serum at 30 mg/kg, po; type: ADME, organism-based; how it was run: as §5
[30] = test system: Mycobacterium tuberculosis; test: Bactericidal activity against non-replicating Mycobacterium tuberculosis CDC1551 expressing tdTomato infected in mouse J774A.1 cells at 2 times MIC up to 72 hrs by DAPI staining based fluorescence microscopic method; type: functional, organism-based
How it was run: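 J774A.1 macrophages are seeded at 1×10^5 cells/well in chamber slides and infected with tdTomato-expressing Mtb CDC1551 at MOI ≈10. […] Imaging is by fluorescence confocal microscopy.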

`CC[C@]1(C)C[C@@H](OC(=O)CSC(C)(C)CNC(=O)[C@H](N)CC(C)C)[C@]2(C)[C@H](C)CC[C@]3(CC[C@@H](O)[C@H]32)[C@@H](C)[C@@H]1O` gave an MIC [1] of 25 µg/mL (≈ 42.9 µM), an AUC [2] of 993 ng·h/mL and a Papp [3] of 18.3 ×10⁻⁶ cm/s. For the same compound, the Papp [4] was 3.39 ×10⁻⁶ cm/s, the Cmax [5] was 1910 ng/mL and the F [6] was 27.6%. For the same compound, the AUC(0-inf) [7] was 1050 ng·h/mL, the IC50 [8] was greater than 200 µM and the MIC [9] was 1.56 µg/mL (≈ 2.68 µM). The Cmax [10] was 1340 ng/mL, the MIC [11] was 6.25 µg/mL (≈ 10.7 µM) and the MBC [12] was greater than 25 µg/mL. For the same compound, the MIC [13] was 6.25 µg/mL (≈ 10.7 µM), the selectivity ratio [14] was 30.1 and the MBC [15] was 25 µg/mL (≈ 42.9 µM). For the same compound, the MBC [16] was greater than 25 µg/mL, the MBC [17] was greater than 25 µg/mL and the IC50 [18] was 25 µg/mL (≈ 42.9 µM). It also gave an MBC [19] of 12.5 µg/mL (≈ 21.4 µM), an MIC [20] of 0.78 µg/mL (≈ 1.34 µM) and an MIC [21] greater than 25 µg/mL. For the same compound, the MIC [22] was greater than 25 µg/mL, the AUC(0-t) at 24 h [23] was 2500 ng·h/mL and the MIC [24] was 6.25 µg/mL (≈ 10.7 µM). For the same compound, the MBC [25] was 1.56 µg/mL (≈ 2.68 µM), the MIC [26] was 12.5 µg/mL (≈ 21.4 µM) and the MBC [27] was 0.83 µg/mL (≈ 1.42 µM). The Tmax [28] was 0.83 h, the half-life [29] was 10.5 h and the Activity [30] was “Active”.
